Source: PubChem
MLL AF4-AF9 inh – inhibitors of human MLL-AF4/AF9 interaction; AID 651704; actives 0.47% (n = 350,000); P42568; AlphaScreen, biotin-AF4 peptide binding to FLAG-AF9; inhibition, % at 10 µM;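 active means every replicate reaching a set inhibition limit, whatever the replicate mean, cut at about 25% in these data; inconclusive means mean inhibition reaches that limit but some replicates miss it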;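 further: 0% = plate neutral control median and 100% = total signal loss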
RAD52 inh – RAD52 (human) annealing inhibition | recombinant RAD52 DNA annealing, FRET fluorescence | inhibition, % at 18.7 µM | actives 0.46% (n = 360,000) | AID 651710;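 active means every replicate showing at least 50% inhibition; inconclusive means mean inhibition at least 50% but not in every replicate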
RAD54 inh – RAD54 (human) branch migration inhibition | inhibition, % at 10.4 µM | RAD54 Holliday junction branch migration, FAM/BHQ fluorescence | Q92698 | actives 0.14% (n = 360,000) | AID 602329;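 active means mean normalized replicate activity at least 40 and at least half of replicates scoring 40 or more; inconclusive means only one of the two criteria met; inactive means mean below 40 and under half of replicates reaching 40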;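 further: 0% = median of neutral control wells and 100% = median of positive control wells; inhibitors cause a drop in the FAM fluorescence signal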
Target sequence (Q92698 whole entry, looked up): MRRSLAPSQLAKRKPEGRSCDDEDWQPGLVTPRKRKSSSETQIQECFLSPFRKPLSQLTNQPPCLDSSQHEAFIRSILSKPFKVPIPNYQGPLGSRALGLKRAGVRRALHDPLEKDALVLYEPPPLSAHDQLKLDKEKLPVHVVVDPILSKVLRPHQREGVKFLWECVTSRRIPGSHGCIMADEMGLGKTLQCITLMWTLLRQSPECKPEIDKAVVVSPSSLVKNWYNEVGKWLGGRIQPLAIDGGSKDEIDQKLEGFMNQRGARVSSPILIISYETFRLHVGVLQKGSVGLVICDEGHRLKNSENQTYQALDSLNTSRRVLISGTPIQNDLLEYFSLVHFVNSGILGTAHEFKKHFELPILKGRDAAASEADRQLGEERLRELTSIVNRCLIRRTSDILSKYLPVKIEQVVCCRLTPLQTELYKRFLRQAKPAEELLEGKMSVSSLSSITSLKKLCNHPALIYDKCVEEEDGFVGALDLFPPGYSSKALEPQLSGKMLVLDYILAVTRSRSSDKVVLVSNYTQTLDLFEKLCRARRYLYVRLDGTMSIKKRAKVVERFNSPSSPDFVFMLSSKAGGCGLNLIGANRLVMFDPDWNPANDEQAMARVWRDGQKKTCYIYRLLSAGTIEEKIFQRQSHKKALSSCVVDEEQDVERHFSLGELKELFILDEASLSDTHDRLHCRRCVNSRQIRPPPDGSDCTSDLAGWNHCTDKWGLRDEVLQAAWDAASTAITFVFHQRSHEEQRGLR
Glyco luc inh – blocks N-linked glycosylation in D54 reporter cells; D54 ERlucT glycosylation luciferase reporter, 24 h; percent of 100 nM tunicamycin response; reporter increase, % at 12.5 µM; actives 0.23% (n = 360,000); AID 588692;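 active means mean luciferase reporter signal, scaled so untreated is 0 and the glycosylation-blocking control 100, at or above a set limit in every replicate; inconclusive means mean reaches the limit but not every replicate does; inactive means mean below the limit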;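 further: luciferase carries N-glycosylation sites so blocking glycosylation raises the light; 0% = median of neutral control wells and 100% = median of 100 nM tunicamycin wells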
FN deposition inh – fibronectin deposition inhibition; AH1F fibroblasts, Alexa488-fibronectin deposition fluorescence, overnight; actives 0.086% (n = 350,000); inhibition, % at 12.6 µM;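 active means mean inhibition across replicates of 30% or more, regardless of how many single replicates reach that level; inconclusive means mean under 30% yet at least half of replicates reach 30%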;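 further: positive control wells lacked labelled fibronectin entirely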
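Assay system: AH1F fibroblast monolayer, labelled fibronectin deposition. Amount: 10000 cells per well. Also added: labelled fibronectin 24 nM. Compound: single-point pinned compound. Incubation: cell attachment 1 h, compound and FN exposure overnight. Detection: fluorescence after three HBSS washes, excitation 485 nm, emission 525 nm. Read-out: inhibition of fibronectin deposition signal.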
NSD2 HMT inh – inhibitors of human histone methyltransferase NSD2; O96028; NSD2 peptide methylation, AlphaScreen, 120 min; inhibition, % at 12.5 µM; actives 0.54% (n = 310,000); in the data active means inhibition above about 50%
DNA binding – counter-screen for Rad54 inhibitors: DNA binding compounds | shares compounds with RAD54 inh | Acridine orange-DNA displacement, fluorescence polarization, 20 min | AC50, µM (highest dose often 35 µM), for inactives: at the top dose activity change, negative = DNA binding | actives 8% (n = 460);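 active means signal drop giving an AC50 within twice the top valid tested concentration of each sample, actives reach about 35 µM in these data; inactive means activity opposite to expected, plus the rest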;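 further: polarization loss reports compound binding to salmon sperm DNA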
The depositor's hits bear a star; ? = inconclusive; nt = no result given. A selection: hits, their analogues and other compounds. The true share with any hit is near 1.2%.

SMILES	MLL AF4-AF9 inh	RAD52 inh	RAD54 inh	Glyco luc inh	FN deposition inh	NSD2 HMT inh	DNA binding
COc1ccc2nc(C)cc(N/N=C/c3ccccc3)c2c1	nt	nt	29.6	-20.7	nt	-0.4	nt
COc1ccc(CN(C)C[C@H]2Oc3ccc(N(C)C)cc3CC(=O)N([C@@H](C)CO)C[C@H]2C)cc1	3.8	-8.5	-4.0	nt	nt	nt	nt
CCN(CC)CCn1c2ccc(F)cc2c2nc(C)sc21	nt	nt	?	5.1	-2.4	nt	-4.7%
CC(=O)C1=C(O)C(=O)N(Cc2cccnc2)C1c1ccc(O)cc1 (centres undefined)	-1.5	-15.3	nt	-0.5	8.5	-3.6	nt
O=C(C[C@H]1CC[C@@H](NC(=O)NC2CCCCC2)[C@@H](CO)O1)NCc1ccccc1	-0.9	-6.0	8.9	nt	4.1	nt	nt
CCCCN(C)CCNC(=S)Nc1ccc2nc(N3CCN(CC)CC3)cc(C)c2c1	12.7	95.3*	81.2*	0.7	10.6	28.7	8.7%
O=C(Cc1ccncc1)Nc1ccc2c(c1)[C@@H]1C[C@H](CC(=O)N3CCc4ccccc4C3)O[C@@H](CO)[C@@H]1O2	9.9	-7.6	5.1	nt	nt	nt	nt
O=S(=O)(c1ccc(-c2nnc(SCc3ccccc3)o2)cc1)N1CCCC1	nt	nt	?	-4.0	4.5	0.3	7.8%
CC1=NN(c2ccccc2)C(=O)C1C=Nc1ccc(N(C)C)cc1 (centres undefined)	30.8*	-16.9	-4.8	5.8	-7.2	8.8	nt
CCN1CCCC1CNC(=O)c1cc2c(C)nc3ccccc3c2o1 (centres undefined)	nt	nt	27.5	1.9	-1.7	19.6	nt
CCOC(=O)c1c(CN2CCCCC2)n(C)c2cc(Br)c(OC)cc12	nt	nt	?	0.2	nt	-1.3	-16.6%
CCN1CCN(c2cc(C)c3cc(NC(=S)NCCN(C)C)ccc3n2)CC1	7.6	97.6*	93.1*	-0.2	8.8	13.1	-9.1%
COc1ccc(C(=O)CN2CCN(CCN3C(=O)c4cccc5cccc(c45)C3=O)CC2)cc1	nt	-5.5	64.0*	9.3	1.0	-1.9	-18.9%
Cc1ccc2nc3c(cc(C(=O)NCCN4CCOCC4)c(=N)n3CCCN3CCOCC3)c(=O)n2c1	nt	nt	65.9*	-2.7	nt	9.1	-15.4%
COc1ccc(C2=NOC(C(=O)Nc3c(C)n(C)n(-c4ccccc4)c3=O)C2)cc1 (centres undefined)	-5.8	-3.6	2.2	2.4	-0.7	nt	nt
CO[C@@H]1CN(C)C(=O)c2ccc(NC(=O)c3ccc(Oc4ccccc4)cc3)cc2OC[C@@H](C)NC[C@H]1C	12.0	47.7	-7.8	nt	0.7	nt	nt
CN1[C@@H]2c3ccc(C4=CCCC4)c(=O)n3C[C@H]1[C@H](CO)[C@H]2C(=O)N1CCOCC1	-5.8	-21.0	-10.8	nt	nt	nt	nt
Cc1ccc(-c2nc(NCCN3CCOCC3)c3ccccc3n2)cc1	nt	nt	?	5.0	-12.5	nt	-6.9%
O=C(CC1CC1)N1CC(=O)N2[C@H](CO)[C@@H](c3ccc(/C=C/c4ccccc4)cc3)[C@H]2C1	15.2	-12.7	nt	nt	9.6	nt	nt
Cc1ccc(S(=O)(=O)CCSc2ccc(C(F)(F)F)cn2)cc1	-3.0	-16.9	?	0.0	7.4	-1.5	-1.9%
CCNC(=O)[C@@H]1[C@@H](CO)[C@@H]2Cn3c(ccc(-c4ccccc4)c3=O)[C@@H]2N1C(=O)C1CC1	0.3	-2.5	4.7	nt	nt	nt	nt
COc1cccc(-c2nc(NCCN3CCOCC3)c3ccccc3n2)c1O	nt	nt	109.4*	13.9	nt	4.9	-4.3%
CCCN1CCN(CCCNC(=O)c2cc3c(=O)n(C)c4ccccc4c3n2C)CC1	-3.2	26.4	?	7.4	4.0	nt	-3.4%
Cc1cc(N2CCN(C)CC2)nc2ccc(NC(=S)NCCN3CCc4ccccc4C3)cc12	?	80.6*	88.9*	-7.7	16.1	10.6	5.4%
COc1ccccc1C1=NOC(Cn2c(NCCCO)nc3c2c(=O)n(C)c(=O)n3C)C1 (centres undefined)	1.8	-12.2	?	2.1	-3.7	4.3	4.5%
SMILES	MLL AF4-AF9 inh	RAD52 inh	RAD54 inh	Glyco luc inh	FN deposition inh	NSD2 HMT inh	DNA binding
COc1cc2c(C#N)c(N3CCN(C)CC3)nc(N)c2c(N)n1	nt	nt	71.1*	7.3	-0.4	23.7	-17.3%
CC1(C)N=C(N)N=C(N)N1c1ccccc1	nt	nt	-7.1	1.5	nt	-4.7	nt
C[C@H](CO)N1C[C@H](C)[C@@H](CN(C)C(=O)C2CCCCC2)Oc2ncc(C#Cc3cccc(F)c3)cc2C1=O	2.2	-4.6	-0.1	nt	nt	nt	nt
COc1ccc(-c2cn(CC[C@@H]3CC[C@@H](NC(=O)Cc4ccccn4)[C@@H](CO)O3)nn2)cc1	0.9	-20.9	-3.3	nt	nt	nt	nt
C[C@H](CO)N1C[C@H](C)[C@@H](CN(C)C(=O)Nc2ccc(F)cc2)Oc2ccc(NC(=O)Cc3ccccc3)cc2C1=O	0.1	8.9	0.9	nt	nt	nt	nt
CC(=O)c1cccc(Nc2c3c(nc4ccccc24)CCC3)c1	-17.2	26.6	6.3	51.5*	20.2	-1.7	nt
